Laboratory results as given in ChEMBL document CHEMBL1126237, “Synthesis and receptor binding properties of fluoro- and iodo-substituted high affinity sigma receptor ligands: identification of potential PET and SPECT sigma receptor imaging agents” (J Med Chem, 1992).

Columns and labels:
[1] = target: T1, Kappa-type opioid receptor (Cavia porcellus, UniProt P41144); experiment: Binding affinity against Opioid receptor kappa 1 from guinea pig brain, using [3H](-)-bremazocine as radioligand; NI=no inhibition
T1 sequence (P41144 whole entry): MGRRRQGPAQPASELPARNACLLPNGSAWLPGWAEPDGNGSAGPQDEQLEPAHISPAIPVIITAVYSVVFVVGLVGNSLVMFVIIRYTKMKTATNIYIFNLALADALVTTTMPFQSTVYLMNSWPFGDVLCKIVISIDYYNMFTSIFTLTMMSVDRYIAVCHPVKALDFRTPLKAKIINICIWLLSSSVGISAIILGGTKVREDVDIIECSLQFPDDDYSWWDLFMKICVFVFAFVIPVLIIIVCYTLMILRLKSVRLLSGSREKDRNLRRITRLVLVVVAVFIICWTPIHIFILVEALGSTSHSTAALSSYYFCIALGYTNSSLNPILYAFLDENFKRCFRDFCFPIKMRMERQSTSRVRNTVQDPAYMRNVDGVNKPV
How it was run: (§1)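 Guinea pig brain crude P2 membranes (500 μg protein) with 2 nM [3H](-)-bremazocine, plus 100 nM DAMGO and 100 nM DSTLE to block μ/δ sites. Incubated in 0.5 mL 10 mM Tris-HCl pH 7.4, 90 min, 25 °C. Nonspecific binding with 10 μM levallorphan. Filtration. Screened at 100–10 000 nM. No inhibition = <30% at 10 000 nM.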

[2] = target: T1, Kappa-type opioid receptor; experiment: Binding affinity against opioid receptor kappa from guinea pig brain, using [3H](-)-bremazocine as radioligand; NI=no inhibition; how it was run: as §1
[3] = target: Muscarinic acetylcholine receptor; experiment: Binding affinity against muscarinic cholinergic receptor from rat brain, using [3H]-QNB as radioligand.
How it was run: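 Rat brain P2 membranes (~500 μg protein) with 0.3 nM [3H]QNB in 0.5 mL Krebs-Henseleit/HEPES pH 7.4, 60–90 min, 37 °C. Nonspecific binding with 10 μM QNB. Stopped with ice-cold PBS, then filtration. […] IC50 converted to Ki by Cheng-Prusoff.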

[4] = target: T2, D(2) dopamine receptor (Rattus norvegicus, UniProt P61169); experiment: Binding affinity against dopamine receptor D2 from rat brain, using [3H](-)-sulpiride as radioligand.
T2 sequence (P61169 whole entry): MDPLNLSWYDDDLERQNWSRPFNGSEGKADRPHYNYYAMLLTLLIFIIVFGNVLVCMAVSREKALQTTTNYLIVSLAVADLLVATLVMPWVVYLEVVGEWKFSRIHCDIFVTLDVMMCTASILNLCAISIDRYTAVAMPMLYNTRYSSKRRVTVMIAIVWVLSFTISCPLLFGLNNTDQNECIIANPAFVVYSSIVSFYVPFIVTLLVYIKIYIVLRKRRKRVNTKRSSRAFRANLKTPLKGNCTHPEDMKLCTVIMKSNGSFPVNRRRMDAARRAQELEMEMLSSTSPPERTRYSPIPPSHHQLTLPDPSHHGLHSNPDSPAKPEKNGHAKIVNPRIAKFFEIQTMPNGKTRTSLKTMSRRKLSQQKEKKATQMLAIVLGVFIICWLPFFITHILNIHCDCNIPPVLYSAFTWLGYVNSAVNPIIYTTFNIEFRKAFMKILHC
How it was run: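 Rat brain crude P2 membranes (500 μg protein) incubated with 5 nM [3H](-)-sulpiride in 50 mM Tris-HCl pH 7.7 + 120 mM NaCl, 60 min, 25 °C; nonspecific with 1 μM haloperidol; filtration.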

[5] = target: T2, D(2) dopamine receptor; experiment: Binding affinity against Dopamine receptor D2 from rat brain, using [3H](-)-sulpiride as radioligand.
How it was run: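 Rat brain (minus cerebella) crude P2 membranes, 500 μg protein, incubated with 5 nM [3H](-)-sulpiride in 0.5 mL 50 mM Tris-HCl pH 7.7 + 120 mM NaCl, 60 min, 25 °C. Nonspecific binding with 1 μM haloperidol. Filtration, scintillation counting. […] IC50 by curve fitting, Cheng-Prusoff Ki.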

[6] = target: T1, Kappa-type opioid receptor; experiment: Binding affinity against Opioid receptor kappa 1 from guinea pig brain, using [3H](-)-bremazocine as radioligand.; how it was run: as §1
[7] = target: T1, Kappa-type opioid receptor; experiment: Binding affinity against opioid receptor kappa from guinea pig brain, using [3H](-)-bremazocine as radioligand.
How it was run: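 Guinea pig brain P2 membranes (500 μg protein) with 2 nM [3H](-)-bremazocine plus 100 nM DAMGO and 100 nM DSTLE blocking μ/δ, 10 mM Tris-HCl pH 7.4, 90 min, 25 °C; nonspecific with 10 μM levallorphan; filtration.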

SMILES | Ki [1] | Ki [2] | Ki [3] | Ki [4] | Ki [5] | Ki [6] | Ki [7]
CN(CCc1ccc(Cl)c(Cl)c1)CCN1CCCC1 | Not Active |  |  |  |  |  | 
FCCCN1CCN(CCc2ccc(Cl)c(Cl)c2)CC1 |  | Not Active | 682.5 µM | 12 µM |  |  | 
CCCN1CCN(CCc2ccc(Cl)c(Cl)c2)CC1 | Not Active |  |  |  | 2.9 µM |  | 
FCCCN(CCc1ccc(Cl)c(Cl)c1)CCN1CCCC1 |  |  | 32.03 µM |  | 3.11 µM | 10.5 µM | 
CN(CCc1cc(Cl)c(Cl)cc1I)CCN1CCCC1 |  |  | 7 µM |  | 1.31 µM | 18.5 µM | 
CCCCCN1CC[C@@]2(C)c3cc(O)ccc3CC1[C@H]2C (single isomer, unassigned; (+)) |  |  | 56.85 µM | 2.53 µM |  |  | 1.99 µM
